High-throughput results: PubChem, several laboratories
This is a sample that favours compounds with a hit; in the whole collection about 2% have one here.
NR2E3 ag-1 – agonists of human NR2E3 nuclear receptor; Q9Y5X4; CHO-S Gal4-NCOR/VP16-NR2E3 two-hybrid, luciferase; inhibition of corepressor binding, % at 3.98 µM; hit rate 0.35% among 360,000; AID 602229;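 active = inhibition above the mean of all tested compounds plus 3 SD, cut at about 70% in these data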;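 also: higher means lower luciferase signal from less NR2E3 corepressor binding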
Target sequence (Q9Y5X4 whole entry, looked up, the tested form may be a part): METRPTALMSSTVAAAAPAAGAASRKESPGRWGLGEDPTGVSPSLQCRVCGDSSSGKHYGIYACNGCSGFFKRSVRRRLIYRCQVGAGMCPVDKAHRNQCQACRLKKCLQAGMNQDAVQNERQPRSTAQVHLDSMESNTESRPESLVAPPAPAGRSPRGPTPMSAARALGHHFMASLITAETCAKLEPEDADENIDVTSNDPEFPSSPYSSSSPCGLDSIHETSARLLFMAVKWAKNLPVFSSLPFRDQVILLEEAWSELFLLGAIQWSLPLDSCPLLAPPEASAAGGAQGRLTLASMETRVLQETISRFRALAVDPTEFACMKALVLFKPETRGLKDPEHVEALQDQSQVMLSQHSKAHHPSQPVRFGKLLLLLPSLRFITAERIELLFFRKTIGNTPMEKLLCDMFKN
NR2E3 ag-2 – activates human photoreceptor nuclear receptor NR2E3. Q9Y5X4. GST-NR2E3/biotin-RetCOR TR-FRET, 1536-well. inhibition of corepressor binding, % at 4.78 µM. hit rate 0.12% among 320,000. AID 2300;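 active = percent inhibition above the cutoff of mean plus 3 SD of all tested compounds, set per screening campaign, cut at about 20% in these data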
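System: GST-tagged NR2E3 plus biotinylated RetCOR corepressor; Amount: 1.35 nM GST-tagged NR2E3 final; Dosing: single nominal compound dose of 4.8 µM; Schedule: 5 h incubation at 4 °C; Technique: TR-FRET with europium anti-GST and streptavidin-D2, 340 nm excitation; Controls: biotin wells as high control, 0.6% DMSO wells as low control.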
NR1D1 modulator – modulators of human Rev-erb alpha DNA binding; P20393; Rev-erbα–FITC-DNA binding, fluorescence polarization, 90 min; hit rate 0.79% among 370,000; activity, % at 10 µM;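 active = activity above about 14%, limit read from the data; passing the limit was not always enough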
Neddyl block – blocks human cullin neddylation | AID 651699 | P61081+Q13564 | hit rate 0.58% among 360,000 | TR-FRET cullin neddylation, biochemical | calls only at 25 µM; in the data active = inhibition above about 36%
PG9 Ab binder – small molecules binding HIV-1 gp120 antibody PG9; TR-FRET gp120-PG9 antibody binding; inhibition, % at 6.7 µM; hit rate 0.43% among 360,000; in the data active = inhibition above about 8.5%
NR1D1 mod conf – confirmation of modulators of human Rev-erb alpha DNA binding; shares compounds with NR1D1 modulator; Rev-erb alpha FITC-DNA binding, fluorescence polarization, 90 min; activation, % at 25 µM; hit rate 61% among 3,000; AID 1259319;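 active = activation at or above a set limit, or at least 3 SD above the negative control mean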
RORg counter – counter-screen for Rev-erb alpha modulators: RORgamma DNA binding | hit rate 8% among 910 | IC50, µM | shares compounds with NR1D1 modulator | purified RORgamma protein-FITC-DNA binding, fluorescence polarization;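 active = Compounds whose fitted half-maximal concentration for disrupting protein-DNA binding is below 10 micromolar; the record names Rev-erb in its text, so the target is in doubt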
Numbers stand for hits; i = inactive; nt = no result given.

SMILES	NR2E3 ag-1	NR2E3 ag-2	NR1D1 modulator	Neddyl block	PG9 Ab binder	NR1D1 mod conf	others
CCN(CC(=O)NCc1ccc(Cl)cc1)C(=O)COc1cccc(Cl)c1	i	i	i	i	i	nt
Cc1ccc(-c2cc(-c3nnc(SCC(=O)N4CCOCC4)n3N)[nH]n2)cc1	nt	nt	i	nt	nt	nt
CNc1nc2c(-c3ccc(Cl)cc3)nnn2c2ccccc12	i	i	18.1	i	i	i
CCN=C1S/C(=C\c2ccc(N3CCOCC3)cc2C)C(=O)N1CC	i	i	i	i	i	nt
COc1ccccc1Oc1ncnc2sccc12	i	i	i	i	i	nt
CC1Cc2ccccc2N1S(=O)(=O)c1cccc(C(=O)NNC(=O)c2ccccc2F)c1 (stereo not given)	i	i	i	i	i	nt
Cc1ccc(N(Cc2cc3cc(C)ccc3[nH]c2=O)C(=O)c2cccs2)cc1	i	i	48	i	i	79	RORg counter=i
COc1ccc(-c2csc3ncnc(N4CCN(S(=O)(=O)c5cccc(C(F)(F)F)c5)CC4)c23)cc1	i	i	i	i	i	nt
CN(C)/C=N/c1ncc(C(=O)c2ccc(-c3ccccc3)cc2)s1	i	i	16.5	i	i	i
CCOc1ccc(-c2nnn(CC(=O)c3cc(OC)ccc3OC)n2)cc1	i	i	19	i	i	i
CSc1nc2cc(C)nn2c(-c2ccccc2)c1C#N	i	i	26	i	i	i
Cc1ccc(-n2c(N)c(C#N)c(-c3ccccc3)c(C#N)c2=O)cc1	i	i	21.6	i	i	61.6	RORg counter=i
Cc1cccc(NC(=O)c2sc(NC(=O)COc3ccccc3)c(C#N)c2C)c1C	i	i	i	i	i	nt
COc1ccc(C(CNC(=O)c2cccc(S(=O)(=O)Nc3ccc(F)cc3)c2)N2CCCCC2)cc1 (stereo not given)	i	nt	i	i	i	nt
CCOC(=O)c1nnn2c1nc(Nc1cccc(C(F)(F)F)c1)c1ccccc12	i	i	49	i	i	38	RORg counter=i
O=C(O)c1ccc(-c2ccc(/C=N/Nc3ccc([N+](=O)[O-])cc3)o2)cc1	i	i	20.7	i	i	18.2
COc1ccc(/C=C2\CC3(OC(=O)c4ccc(F)cc4)CCCN2C3)cc1 (stereo not given)	nt	nt	i	nt	nt	nt
Cc1c(N=C2N=C(NC(=O)c3cccs3)c3ccccc32)c(=O)n(-c2ccccc2)n1C	i	i	18	i	i	i
Cc1ccccc1S(=O)(=O)NC(=O)C1(C)CCN1C(=O)CC(c1ccccc1)c1ccccc1 (stereo not given)	i	nt	i	i	i	nt
COc1cnc(-c2ccccn2)nc1Oc1ccccc1Cl	i	i	i	i	i	nt
CN=c1scc(-c2ccccc2F)n1/N=C/c1ccc(O)c(O)c1O	i	nt	i	i	i	nt
O=C(CSc1nnc(-c2cccs2)o1)OC1CCCCC1	i	i	i	i	i	nt
c1ccc(Oc2nnc(-c3cccs3)c3ccccc23)cc1	i	i	26	i	i	i
COc1cccc(NC(=O)CSc2nnc3ccc(-c4ccccn4)nn23)c1	i	nt	35.3	i	i	i
O=C(CSc1ccc2nnc(-c3cccnc3)n2n1)Nc1ccccc1	i	i	i	i	i	nt
SMILES	NR2E3 ag-1	NR2E3 ag-2	NR1D1 modulator	Neddyl block	PG9 Ab binder	NR1D1 mod conf	others
COc1ccc(Oc2nnc(-c3ccc(C)cc3)c3ccccc23)cc1	i	i	27	i	i	i
COc1ccccc1CNc1nc2cc(-c3sccc3C)sc2c(=O)n1C	i	nt	29.2	i	i	20.3
O=C(Nc1nnc(-c2ccc3c(c2)OCCO3)o1)c1ccc(Cc2ccccc2)cc1	i	i	31	i	i	i
C[C@H]1C2CC(OC(=O)NCCCc3ccccc3)C(C2)[C@H]2CCCCN21 (stereo not given in full)	nt	nt	i	nt	nt	nt
CC(=O)c1c(C)oc2ccc(N(C(C)=O)S(=O)(=O)c3ccc(Cl)c([N+](=O)[O-])c3)cc12	i	i	i	i	i	nt
O=c1cc(-c2ccccc2Cl)oc2c(NS(=O)(=O)c3cccs3)ccc(O)c12	i	i	27	i	i	33	RORg counter=i
COc1ccc(S(=O)(=O)N(C)C[C@H]2Oc3ccc(NS(=O)(=O)c4ccc(F)cc4)cc3C(=O)N([C@H](C)CO)C[C@@H]2C)cc1	i	nt	i	i	i	nt
Cc1ccc(-n2nnc(-c3cc4ccccc4nc3Cl)n2)cc1	i	i	35	i	i	30
CCOCCCNc1nc2c(C)cccn2c(=O)c1/C=C1\SC(=S)N(C(C)CC)C1=O (stereo not given)	i	i	23.4	i	i	i
COc1ccc(CNC(=O)C2CCC(CNS(=O)(=O)c3cccc4nsnc34)CC2)cc1 (stereo not given)	i	i	72	i	i	52	RORg counter=i
O=c1sc(N2CCN(c3ccccc3F)CC2)nc2ccsc12	i	i	24.0	i	i	13.8
COc1ccc(C(CNC(=O)c2ccc(OCc3csc(C)n3)cc2)N2CCCC2)cc1 (stereo not given)	i	nt	i	i	i	nt
COc1cccc(NS(=O)(=O)c2ccc3[nH]cc(C(=O)NCCC(C)C)c(=O)c3c2)c1	i	i	i	i	i	nt
CC(=O)c1c(C)oc2ccc(N(C(C)=O)S(=O)(=O)c3ccc(F)cc3C)cc12	i	i	i	i	i	nt
CCOC(=O)CSc1nc(N)c(C#N)c(-c2cccs2)c1C#N	i	i	16	i	i	21
O=c1c2cnn(-c3ccccc3)c2nc(-c2cccs2)n1-c1ccc(Br)cc1	i	i	38.0	i	i	i
CCOC(=O)c1c(C)n(-c2ccccc2)c2ccc(O)cc12	i	i	i	i	i	nt
COC(=O)C1=C(C)N(Cc2cccc(C(F)(F)F)c2)C(=NCc2ccc(OC)cc2)NC1c1cccc(C(F)(F)F)c1 (stereo not given)	nt	nt	i	nt	i	nt
COc1ccc(-n2c(SCC(=O)NCC3CCCO3)nc3n[nH]c(C)c3c2=N)cc1 (stereo not given)	i	i	i	i	i	nt
COc1ccccc1CNC(=O)CSc1nc(N)c(C#N)c(-c2cccs2)c1C#N	i	i	35	i	i	25
CCCCNc1nc2c(-c3ccccc3)nnn2c2ccccc12	i	i	50	i	i	22
CCn1c(/C=C/c2c(C)[nH]c3ccccc23)nc2ccccc2c1=O	i	i	59	i	i	29
COc1ccc(-n2c(SCC(=O)Nc3ccc(OCc4ccccc4)cc3)nnc2-c2ccc(C)cc2)cc1	nt	nt	i	nt	nt	nt
CCOC(=O)C1(C)CCCN(C(=O)COc2ccccc2)C1 (stereo not given)	i	nt	i	i	i	nt
COc1ccc(-c2cc3nc[nH]c(=O)c3s2)cc1	i	i	42	i	i	i
Cc1ccc(S(=O)(=O)N/N=C/c2cccc([N+](=O)[O-])c2)cc1	i	i	i	i	i	nt
